# The source made the active and inactive calls. The rule behind the calls is not given here.
# Legend:
# Type in all cases: cell-based
# [1] = target: T1, Toll-like receptor 7 (Homo sapiens) (UniProt Q9NYK1); experiment: Inhibition of human TLR7 expressed in HEK293 cells assessed as decrease in R848-induced NF-kappaB activation-mediated SEAP production at 40 uM after 24 hrs by Quanti-blue-based assay relative to control
# T1 sequence (whole entry): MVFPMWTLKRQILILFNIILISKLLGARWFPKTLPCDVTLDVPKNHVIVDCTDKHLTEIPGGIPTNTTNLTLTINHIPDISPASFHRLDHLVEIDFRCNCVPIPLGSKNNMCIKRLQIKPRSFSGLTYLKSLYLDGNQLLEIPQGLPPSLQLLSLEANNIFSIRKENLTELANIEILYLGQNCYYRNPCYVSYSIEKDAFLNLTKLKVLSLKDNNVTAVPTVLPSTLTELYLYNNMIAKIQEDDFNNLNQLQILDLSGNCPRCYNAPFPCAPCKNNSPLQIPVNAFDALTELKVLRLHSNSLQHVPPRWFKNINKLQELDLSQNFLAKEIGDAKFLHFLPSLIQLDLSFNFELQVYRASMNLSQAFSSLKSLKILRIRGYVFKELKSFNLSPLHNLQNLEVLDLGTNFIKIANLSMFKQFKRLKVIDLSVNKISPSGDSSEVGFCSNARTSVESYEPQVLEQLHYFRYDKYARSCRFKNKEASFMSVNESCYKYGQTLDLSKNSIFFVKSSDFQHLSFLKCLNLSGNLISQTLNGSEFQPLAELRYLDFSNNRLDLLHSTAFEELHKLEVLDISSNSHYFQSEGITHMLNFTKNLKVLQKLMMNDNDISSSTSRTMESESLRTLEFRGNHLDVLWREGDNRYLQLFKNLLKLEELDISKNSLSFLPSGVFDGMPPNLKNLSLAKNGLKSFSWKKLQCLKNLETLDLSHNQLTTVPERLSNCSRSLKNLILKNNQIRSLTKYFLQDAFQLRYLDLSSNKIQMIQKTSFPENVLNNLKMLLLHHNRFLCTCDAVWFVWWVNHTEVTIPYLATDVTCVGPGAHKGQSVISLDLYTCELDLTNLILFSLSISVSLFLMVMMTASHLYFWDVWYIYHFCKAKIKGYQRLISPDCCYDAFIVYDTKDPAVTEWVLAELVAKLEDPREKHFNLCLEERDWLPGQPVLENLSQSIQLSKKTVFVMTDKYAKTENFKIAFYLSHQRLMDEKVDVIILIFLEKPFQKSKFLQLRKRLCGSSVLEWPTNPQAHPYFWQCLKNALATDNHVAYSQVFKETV
# In short: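 Screening mode: HEK hTLR7 cells, 20,000/well in duplicate, stimulated with R848 1 µg/mL, library compounds at 40 µM; triptolide 40 nM positive control, 0.4% DMSO negative control; SEAP read by QUANTI-Blue.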
# [2] = target: T1, Toll-like receptor 7 (Homo sapiens); experiment: Inhibition of human TLR7 expressed in HEK293 cells assessed as decrease in R848-induced NF-kappaB activation-mediated SEAP production at 5 uM after 24 hrs by Quanti-blue-based assay relative to control
# [3] = target: T1, Toll-like receptor 7 (Homo sapiens); experiment: Inhibition of human TLR7 expressed in HEK293 cells assessed as decrease in R848-induced NF-kappaB activation-mediated SEAP production at 30 uM after 24 hrs by Quanti-blue-based assay relative to control
SMILES,inhibition [1],further results
Nc1cccnc1C(=O)NNC(=O)c1cccc(C(F)(F)F)c1,83.1%,–
Nc1nccnc1C(=O)NNC(=O)c1cccnc1,12%,–
O=C(NNC(=O)c1cc2ccccc2[nH]1)c1ccc(Cl)cc1,13%,–
O=C(NNC(=O)c1ncccc1O)c1ccc(Br)cc1,96.2%,–
Cc1ccc(-c2nc(C(=O)NNC(=O)c3ccccn3)cs2)cc1,–,inhibition [2]: 88.2%
O=C(NNC(=O)c1csc(-c2ccc(Cl)cc2)n1)c1ccccn1,–,inhibition [2]: 91%
Nc1nccnc1C(=O)NNC(=O)c1ccc(C(F)(F)F)cc1,79%,–
Cc1nc(C(=O)NNC(=O)c2cccc(F)c2)cs1,21.1%,–
O=C(NNC(=O)c1ccccn1)c1ccc(Cl)cc1,76%,–
O=C(NNC(=O)c1csc(-c2cccc(Cl)c2)n1)c1ccccn1,–,inhibition [2]: 93.7%
CN(C)c1ccc(-c2nc(C(=O)NNC(=O)c3ccccn3)cs2)cc1,–,inhibition [2]: 93.1%
O=C(NNC(=O)c1ncccc1O)c1cccc(C(F)(F)F)c1,96%,–
Nc1nccnc1C(=O)NNC(=O)c1ccccc1C(F)(F)F,23%,–
Cc1nc(C(=O)NNC(=O)c2cccc(O)c2)cs1,18%,–
Cc1nc(C(=O)NNC(=O)c2ccncc2)cs1,19.5%,–
O=C(NNC(=O)c1cnccn1)c1cccc(C(F)(F)F)c1,29%,–
Cc1ncc(C(=O)NNC(=O)c2ccc(Cl)cc2)s1,17%,–
O=C(NNC(=O)c1csc(-c2ccc(F)cc2)n1)c1ccccn1,–,inhibition [2]: 65%
O=C(NNC(=O)c1csc(-c2cccc(C(F)(F)F)c2)n1)c1ccccn1,–,inhibition [2]: 96.7%
Cc1nc(C(=O)NNC(=O)c2cccc(OC(F)(F)F)c2)cs1,26%,–
CC(C)c1cc(C(=O)NNC(=O)c2ccc(Cl)cc2)[nH]n1,11%,–
Nc1ncc(Br)nc1C(=O)NNC(=O)c1cccc(C(F)(F)F)c1,18.2%,–
COc1ccc(C(=O)NNC(=O)c2nccnc2N)cc1,20.4%,–
O=C(NNC(=O)c1csc(-c2ccccc2)n1)c1ccccn1,98.8%,–

SMILES,inhibition [1],further results
Nc1nccnc1C(=O)NNC(=O)c1ccc(O)cc1,17.7%,–
O=C(NNC(=O)c1csc(-c2ccncc2)n1)c1ccccn1,33%,–
Cc1nc(C(=O)NNC(=O)c2cccc(Br)c2)cs1,30.6%,–
O=C(NNC(=O)c1csc(-c2cccnc2)n1)c1ccccn1,86%,–
Cc1nc(C(=O)NNC(=O)c2cccc(Cl)c2)cs1,40%,–
O=C(NNC(=O)c1ncccc1O)c1ccc(C(F)(F)F)cc1,97.4%,–
Nc1nccnc1C(=O)NNC(=O)c1ccc(OC(F)(F)F)cc1,72%,–
CCCC1Nc2nccnc2C(=O)N1NC(=O)c1cccc(C(F)(F)F)c1 (configuration not stated),21%,–
Cc1nc(C(=O)NNC(=O)c2ccc(Cl)cc2)cs1,51%,inhibition [3]: Active
Nc1nccnc1C(=O)NNC(=O)c1ccc(Cl)cc1,42%,–
COc1cccc(C(=O)NNC(=O)c2csc(C)n2)c1,24%,–
O=C(NNC(=O)c1ncccc1O)c1ccc(OC(F)(F)F)cc1,96.5%,–
Cc1nc(C(=O)NNC(=O)c2cccc(C(F)(F)F)c2)cs1,31%,–
Cc1nc(C(=O)NNC(=O)c2cccc(C#N)c2)cs1,6.4%,–
O=C(NNC(=O)c1csc(-c2cccc(Cl)c2Cl)n1)c1ccccn1,–,inhibition [2]: 99.9%
Nc1nccnc1C(=O)NNC(=O)c1ccc([N+](=O)[O-])cc1Cl,23%,–
COC(=O)c1cccc(C(=O)NNC(=O)c2csc(C)n2)c1,9%,–
O=C(NNC(=O)c1csc(-c2ccc(C(F)(F)F)cc2)n1)c1ccccn1,–,inhibition [2]: 96.1%
O=C(NNC(=O)c1csc(-c2cccc(F)c2)n1)c1ccccn1,–,inhibition [2]: 79%
COc1ccc(-c2nc(C(=O)NNC(=O)c3ccccn3)cs2)cc1OC,–,inhibition [2]: 66%
O=C(NNC(=O)c1ncccc1O)c1ccc(Cl)cc1,81%,–
Cc1nc(C(=O)NNC(=O)c2cc(Cl)cc(Cl)c2)cs1,24%,–
O=C(NNC(=O)c1ccccn1)c1ccc(C(F)(F)F)cc1,85.4%,–
CCc1ccc(-c2nc(C(=O)NNC(=O)c3ccccn3)cs2)cc1,–,inhibition [2]: 91.9%

SMILES,inhibition [1],further results
N#Cc1ccc(C(=O)NNC(=O)c2nccnc2N)cc1,15%,–
Nc1ncccc1C(=O)NNC(=O)c1cccc(C(F)(F)F)c1,22%,–
CC(C)c1nc(C(=O)NNC(=O)c2ccccn2)cs1,94.2%,–
O=C(NNC(=O)c1nccs1)c1ccc(Cl)cc1,24%,–
O=C(NNC(=O)c1nccnc1Cl)c1cccc(C(F)(F)F)c1,19%,–
CCCCCCNC(=O)c1ccc(C(=O)NNC(=O)c2nccnc2N)cc1,17%,–
Nc1nccnc1C(=O)NNC(=O)c1cccc(C(F)(F)F)c1,68%,inhibition [3]: Active
Nc1nccnc1C(=O)NNC(=O)c1ccc(Br)cc1,36.2%,–
COC(=O)c1ccc(C(=O)NNC(=O)c2nccnc2N)cc1,18%,–
O=C(NNC(=O)c1csc(-c2cccc(Br)c2)n1)c1ccccn1,–,inhibition [2]: 97.6%
Cc1nc(C(=O)NNC(=O)c2ccccc2Cl)cs1,6%,–
COc1ccc(-c2nc(C(=O)NNC(=O)c3ccccn3)cs2)cc1,–,inhibition [2]: 80.3%
Cc1ccc2c(Cl)c(C(=O)NNC(=O)c3ccc(Cl)cc3)sc2c1,16.7%,–
O=C(NNC(=O)c1ccccn1)c1ccc(OC(F)(F)F)cc1,79.8%,–
O=C(NNC(=O)c1ccccn1)c1cccc(C(F)(F)F)c1,88%,–
O=C(NNC(=O)c1csc(-c2cc(Cl)cc(Cl)c2)n1)c1ccccn1,–,inhibition [2]: 99.1%
O=C(NNC(=O)c1ccccn1)c1ccc(Br)cc1,82.3%,–
Cc1nc(C(=O)NNC(=O)c2cccnc2)cs1,21%,–
Nc1nccnc1C(=O)NNC(=O)c1ccc(F)cc1F,26%,–
Nc1nccnc1C(=O)NNC(=O)c1c(Cl)cccc1Cl,28%,–
Cc1nc(C(=O)NNC(=O)c2ccccn2)cs1,73%,–
Nc1ncc(Cl)nc1C(=O)NNC(=O)c1cccc(C(F)(F)F)c1,21%,–
